Results published in ChEMBL document CHEMBL4266004, “Series of Alkynyl-Substituted Thienopyrimidines as Inhibitors of Protozoan Parasite Proliferation” (ACS Med Chem Lett, 2018).

Experiments:
[1] = system: Trypanosoma brucei brucei; experiment: Antitrypanosomal activity against Trypanosoma brucei brucei 427 at 5 uM after 48 hrs by presto blue dye based fluorescence assay relative to control; type: functional
Method in brief: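 Single-concentration screen of bloodstream T. brucei cultures at 5 μM, 5 × 10^4 cells/mL; percent proliferation inhibition recorded.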

[2] = system: Plasmodium falciparum; experiment: Antimalarial activity against Plasmodium falciparum D6 trophozoites after 72 hrs by SYBR Green I dye-based fluorescence assay; type: functional, organism-based; details: D6, 72 h
Method in brief: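 P. falciparum D6 strain; compounds run in duplicate or quadruplicate; EC50 determined from dose-response.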

[3] = system: Leishmania major; experiment: Antileishmanial activity against Leishmania major intracellular amastigotes harboring luciferase infected in mouse RAW264.7 cells after 96 hrs by luminescence assay; type: functional, organism-based; details: RAW264.7, 96 h
Method in brief: (§1)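 L. major amastigotes screened in duplicate or quadruplicate. Selectivity derived as HepG2 TC50 / L. major EC50.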

[4] = Selectivity index, ratio of TC50 for human HepG2 cells to EC50 for Leishmania major intracellular amastigotes harboring luciferase infected in mouse RAW264.7 cells; type: toxicity, cell-based; details: read-out: Selectivity Index; method in brief: as §1
[5] = system: Trypanosoma cruzi; experiment: Antitrypanosomal activity against Trypanosoma cruzi Tulahuen intracellular amastigote harboring beta-galactosidase infected in mouse NIH/3T3 cells after 96 hrs by CPRG reagent based assay; type: functional, organism-based; details: NIH3T3, 96 h
[6] = Cytotoxicity against human HepG2 cells; type: cell-based; details: read-out: TC50 (the source's name)
[7] = Cytotoxicity against mouse NIH/3T3 cells; type: cell-based, NIH3T3; details: read-out: TC50 (the source's name)
[8] = Selectivity index, ratio of TC50 for mouse NIH/3T3 cells to EC50 for Trypanosoma cruzi Tulahuen intracellular amastigote harboring beta-galactosidase; type: toxicity, cell-based; details: read-out: Selectivity Index
Method in brief: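 NIH 3T3 cells, the host line for intracellular T. cruzi amastigote culture, tested for toxicity. Selectivity = NIH3T3 TC50 / T. cruzi EC50.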

[9] = Selectivity index, ratio of TC50 for human HepG2 cells to EC50 for Plasmodium falciparum D6 trophozoites; type: toxicity; details: read-out: Selectivity Index
Method in brief: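 P. falciparum D6 screened in duplicate or quadruplicate. Selectivity = HepG2 TC50 / P. falciparum EC50.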

[10] = system: Trypanosoma brucei brucei; experiment: Antitrypanosomal activity against Trypanosoma brucei brucei 427 after 48 hrs by presto blue dye based fluorescence assay; type: functional, organism-based; details: Trypanosoma brucei, 427, 48 h
[11] = Selectivity index, ratio of TC50 for human HepG2 cells to EC50 for Trypanosoma brucei brucei 427; type: toxicity; details: read-out: Selectivity Index

Structure (SMILES) | Activity [1] [%] | EC50 [2] [µM] | EC50 [3] [µM] | selectivity ratio [4] | EC50 [5] [µM] | CC50 [6] [µM] | CC50 [7] [µM] | selectivity ratio [8] | selectivity ratio [9] | EC50 [10] [µM] | selectivity ratio [11]
CN(C)CC#Cc1cc2ncnc(Nc3ccc(OCc4cccc(F)c4)c(Cl)c3)c2s1 | 52 | > 15 | 2.5 | > 13 | 8.2 | > 32 | > 50 | > 6 | – | – | –
CC(C)(C)OC(=O)N1CCC[C@H]1C#Cc1cc2ncnc(Nc3ccc(OCc4cccc(F)c4)c(Cl)c3)c2s1 | >75 | 1.7 | 1.6 | > 16 | > 50 | > 26 | > 100 | – | > 15 | 1.2 | > 22
Fc1cccc(COc2ccc(Nc3ncnc4cc(C#CCN5CCCC5)sc34)cc2Cl)c1 | >75 | 1.3 | 4.1 | 1.2 | 1.8 | 4.9 | 6.4 | 3.6 | 3.8 | 0.28 | 18
Fc1cccc(COc2ccc(Nc3ncnc4cc(C#CCN5CCOCC5)sc34)cc2Cl)c1 | 16 | 3 | 7.6 | > 3.8 | 3.4 | > 29 | 4.7 | 1.4 | > 9.7 | – | –
COCC#Cc1cc2c(Nc3ccc(OCc4cccc(F)c4)c(Cl)c3)ncnc2s1 | 18 | 3.02 | 7.3 | 1.3 | 1.5 | 9.5 | 1.7 | 1.1 | 3.2 | – | –
Fc1cccc(COc2ccc(Nc3ncnc4cc(C#Cc5ncccc5F)sc34)cc2Cl)c1 | 19 | 1.1 | > 15 | – | 19 | 30 | 47 | 2.5 | 27 | – | –
CCCN(CC#Cc1cc2ncnc(Nc3ccc(OCc4cccc(F)c4)c(Cl)c3)c2s1)CCC | 1 | > 15 | 6 | 4.5 | > 50 | 26.5 | > 50 | – | – | – | –
CN(CC#Cc1cc2ncnc(Nc3ccc(OCc4cccc(F)c4)c(Cl)c3)c2s1)Cc1ccccc1 | 18 | > 15 | > 15 | – | > 50 | > 27 | > 50 | – | – | – | –
Fc1cccc(COc2ccc(Nc3ncnc4ccc(-c5cccc(N6CCOCC6)c5)cc34)cc2Cl)c1 | – | – | – | – | – | > 35 | – | – | – | – | –
Fc1cccc(COc2ccc(Nc3ncnc4sc(C#CCN5CCOCC5)cc34)cc2Cl)c1 | 48 | 3 | 6.5 | > 4.5 | – | > 29 | – | – | > 9.7 | – | –
CCOC(=O)CN(C)CC#Cc1cc2c(Nc3ccc(OCc4cccc(F)c4)c(Cl)c3)ncnc2s1 | 53 | > 15 | 9 | > 3.1 | > 50 | > 28 | > 50 | – | – | – | –
CC(C)(C)CC#Cc1cc2c(Nc3ccc(OCc4cccc(F)c4)c(Cl)c3)ncnc2s1 | 1 | 5.7 | > 15 | – | 30 | > 32 | > 50 | > 1.7 | > 5.6 | – | –
CN(CC#Cc1cc2c(Nc3ccc(OCc4cccc(F)c4)c(Cl)c3)ncnc2s1)Cc1ccccc1 | 0 | 4.8 | 11 | 2 | 1.9 | 21.6 | 2.5 | 1.3 | 4.6 | – | –
Fc1cccc(COc2ccc(Nc3ncnc4ccc(C#CCN5CCOCC5)cc34)cc2Cl)c1 | 27 | 5.9 | 5.5 | > 5.5 | 0.8 | > 30 | 33 | 41 | > 5.1 | – | –
Fc1cccc(COc2ccc(Nc3ncnc4cc(C#Cc5cn6ccnc6cn5)sc34)cc2Cl)c1 | 33 | 5.7 | > 15 | – | > 50 | > 28 | > 50 | – | > 4.9 | – | –
CCOC(=O)CN(C)CC#Cc1ccc2ncnc(Nc3ccc(OCc4cccc(F)c4)c(Cl)c3)c2c1 | 23 | > 15 | > 15 | – | 8 | > 28 | > 50 | > 6.3 | – | – | –

Structure (SMILES) | Activity [1] [%] | EC50 [2] [µM] | EC50 [3] [µM] | selectivity ratio [4] | EC50 [5] [µM] | CC50 [6] [µM] | CC50 [7] [µM] | selectivity ratio [8] | selectivity ratio [9] | EC50 [10] [µM] | selectivity ratio [11]
Fc1cccc(COc2ccc(Nc3ncnc4ccc(C#CC5CCCC5)cc34)cc2Cl)c1 | 2 | > 15 | > 2 | – | 2 | > 3 | > 50 | > 25 | – | – | –
Fc1cccc(COc2ccc(Nc3ncnc4cc(C#Cc5ccccn5)sc34)cc2Cl)c1 | >75 | 2 | 0.38 | 63 | 12 | 24 | 27 | 2.3 | 12 | 1.3 | 18
Fc1cccc(COc2ccc(Nc3ncnc4cc(C#CCN5CCNCC5)sc34)cc2Cl)c1 | 16 | 1.9 | 4 | > 7.3 | > 50 | > 29 | > 50 | – | > 15 | – | –
O=C(Cn1ccnc1[N+](=O)[O-])NCc1ccccc1 [BENZNIDAZOLE] | – | – | – | – | 0.79 | – | – | – | – | – | –
Fc1cccc(COc2ccc(Nc3ncnc4cc(C#CCN5CCSCC5)sc34)cc2Cl)c1 | 12 | > 15 | 5.9 | > 4.8 | 5 | > 28 | > 50 | > 10 | – | – | –
CCN(CC)CCCC(C)Nc1ccnc2cc(Cl)ccc12 (centres undefined) [CHLOROQUINE] | – | 0.0089 | – | – | – | – | – | – | – | – | –
Fc1cccc(COc2ccc(Nc3ncnc4cc(C#CC5CCCC5)sc34)cc2Cl)c1 | >75 | 3.6 | > 15 | – | > 50 | > 31 | > 100 | – | > 8.6 | 0.76 | > 41
CC(C)CC#Cc1cc2ncnc(Nc3ccc(OCc4cccc(F)c4)c(Cl)c3)c2s1 | 11 | > 15 | > 15 | – | > 50 | > 32 | > 50 | – | – | – | –
CC(C)(C)CC#Cc1cc2ncnc(Nc3ccc(OCc4cccc(F)c4)c(Cl)c3)c2s1 | 31 | > 15 | > 15 | – | > 50 | 29.3 | > 50 | – | – | – | –
Fc1cccc(COc2ccc(Nc3ncnc4ccc(C#CCN5CCSCC5)cc34)cc2Cl)c1 | 19 | 1.1 | 5.4 | > 5.4 | 2.5 | > 29 | > 50 | > 20 | > 26 | – | –
C[C@@H]1[C@H](O)[C@@H](C)/C=C/C=C/C=C/C=C/C=C/C=C/C=C/[C@H](O[C@@H]2O[C@H](C)[C@@H](O)[C@H](N)[C@@H]2O)C[C@@H]2O[C@](O)(C[C@@H](O)C[C@@H](O)[C@H](O)CC[C@@H](O)C[C@@H](O)CC(=O)O[C@H]1C)C[C@H](O)[C@H]2C(=O)O [AMPHOTERICIN B] | – | – | 0.035 | – | – | – | – | – | – | – | –
CCOC(=O)CN(C)CC#Cc1cc2ncnc(Nc3ccc(OCc4cccc(F)c4)c(Cl)c3)c2s1 | 27 | 3.8 | 4.6 | 5.9 | 9.6 | 27 | 52 | 5.4 | 7.1 | – | –
Cc1ccc(C(=O)Nc2ccc(S(=O)(=O)O)c3cc(S(=O)(=O)O)cc(S(=O)(=O)O)c23)cc1NC(=O)c1cccc(NC(=O)Nc2cccc(C(=O)Nc3cc(C(=O)Nc4ccc(S(=O)(=O)O)c5cc(S(=O)(=O)O)cc(S(=O)(=O)O)c45)ccc3C)c2)c1 [SURAMIN] | – | – | – | – | – | – | – | – | – | 0.04 | –
Fc1cccc(COc2ccc(Nc3ncnc4cc(C#Cc5ccc(C(F)(F)F)nc5)sc34)cc2Cl)c1 | 31 | > 3.6 | > 3 | – | > 50 | > 5 | > 50 | – | – | – | –
CC(C)(C)OC(=O)N1CCN(CC#Cc2cc3ncnc(Nc4ccc(OCc5cccc(F)c5)c(Cl)c4)c3s2)CC1 | 15 | 1.5 | 6.9 | > 3.5 | 13 | > 24 | 47 | 3.6 | > 19 | – | –
